# Experimental data of several laboratories.
# Protocols differ between the studies behind these lines.
# MTOR: Serine/threonine-protein kinase mTOR (MTOR, Homo sapiens, UniProt P42345)
# HSP90B1: Endoplasmin (HSP90B1, Canis lupus familiaris, UniProt P41148)
# SMARCA2 bromodomain: SWI/SNF-related matrix-associated actin-dependent regulator of chromatin subfamily A member 2, bromodomain (SMARCA2, Homo sapiens, UniProt P51531)
# TYK2 JH2: Non-receptor tyrosine-protein kinase TYK2, JH2 (TYK2, Homo sapiens, UniProt P29597)
SMILES,target,observed,technique,setting,Kd
CCC(=O)N1CCC(C(=O)N(C)CC(=O)N2CCN(c3nc(-c4cnc(N)nc4C(F)F)nc(N4CCOCC4)n3)CC2)CC1,MTOR,binding,competition with immobilised ligand,,0.054 µM
COC(=O)c1c(O)cc(O)c(Cl)c1CCC(=O)Nc1nncs1,HSP90B1,ligand displacement,FP,,1.54 µM
Cc1nc(NC(=O)N2CCC[C@H]2C(N)=O)sc1-c1ccnc(C(C)(C)C(F)(F)F)c1,MTOR,binding,competition with immobilised ligand,,0.645 µM
Cc1ncsc1-c1ccc(CNC(=O)[C@@H]2C[C@@H](O)CN2C(=O)[C@@H](NC(=O)C2(F)CC2)C(C)(C)C)c(OCCOc2ccc(CN3CCN(c4cc(-c5ccccc5O)nnc4N)CC3)cc2)c1,SMARCA2 bromodomain,binding,SPR,,1.8 µM
CC(C)Nc1ccnc(Nc2cccc(-c3cccnc3)c2)n1,TYK2 JH2,binding,competition with immobilised ligand,,0.21 µM
COC(=O)c1c(O)cc(O)c(Cl)c1CCC(=O)Nc1ccccc1,HSP90B1,ligand displacement,FP,,20.5 µM
Cc1ncsc1-c1ccc(CNC(=O)[C@@H]2C[C@H](O)CN2C(=O)[C@@H](NC(=O)C2(F)CC2)C(C)(C)C)c(OCCc2ccc(CN3CCN(c4cc(-c5ccccc5O)nnc4N)CC3)cc2)c1,SMARCA2 bromodomain,binding,SPR,,1.2 µM
c1cncc(-c2cccc(Nc3nccc(NC4CCCCC4)n3)c2)c1,TYK2 JH2,binding,competition with immobilised ligand,,0.74 µM
Cc1cc2nc3c(=O)[nH]c(=O)nc-3n(C[C@H](O)[C@H](O)[C@H](O)COP(=O)(O)OP(=O)(O)OC[C@H]3O[C@@H](n4cnc5c(N)ncnc54)[C@H](O)[C@@H]3O)c2cc1C,"Heterogeneous nuclear ribonucleoprotein H (Homo sapiens, UniProt P31943)",binding,,lysate,0.053 µM
CCCN1CCN(c2ccc(-c3cncc(Cl)c3N3CCC4(CCNC4=O)CC3)cc2)CC1,"Protein kinase C delta type (PRKCD, Homo sapiens, UniProt Q05655)",cell-free assay,,lysate,3.47 µM
N=c1ccc2c(-c3ccc(C(=O)NCCCCCCn4cc(CCCC(=O)Nc5nc6ccc(Cl)cc6c6nc(-c7ccco7)nn56)nn4)cc3C(=O)O)c3ccc(N)c(S(=O)(=O)O)c3oc-2c1S(=O)(=O)O,"Adenosine receptor A3 (ADORA3, Homo sapiens, UniProt P0DMS8)",binding,flow cytometry,,0.00515 µM
COC(=O)c1c(O)cc(O)c(Cl)c1CCC(=O)Nc1ccccc1Cl,HSP90B1,ligand displacement,FP,,1.85 µM
CC1(C)[C@@H]2CC[C@@]1(C)C(=O)C2,"Camphor 5-monooxygenase (camC, Pseudomonas putida, UniProt P00183)",binding,ITC,,1.2 µM
CCN(CC)CCCC(C)Nc1c2ccc(Cl)cc2nc2ccc(OC)cc12 (stereo not shown),"Lysozyme C (LYZ, Gallus gallus, UniProt P00698)",binding,fluorescence,,4.7 µM
COC(=O)c1c(O)cc(O)c(Cl)c1CCC(=O)Nc1nccs1,HSP90B1,ligand displacement,FP,,1.08 µM
COc1cc2c(Nc3ccc(NC(=O)c4ccccc4)cc3)ncnc2cc1OCCCN1CCOCC1,"Epidermal growth factor receptor (EGFR, Homo sapiens, UniProt P00533)",binding,,,> 10 µM
